Experimental data reported in ChEMBL document CHEMBL4257553, “Novel organophosphorus aminopyrimidines as unique structural DNA-targeting membrane active inhibitors towards drug-resistant methicillin-resistant Staphylococcus aureus” (Medchemcomm, 2018).
Converted amounts (≈) assume the structure as drawn.

Experiments:
Format in all cases: functional
Staphylococcus aureus [1] = experiment: Antibacterial activity against Staphylococcus aureus ATCC 25923 after 24 hrs by microbroth dilution method; conditions: ATCC 25923, 24 h
In short: (§1)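 Tested by CLSI-standard broth microdilution against a panel of eleven bacterial strains, Gram-positive and Gram-negative, including MRSA.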

Staphylococcus aureus [2] = experiment: Antibacterial activity against Staphylococcus aureus after 24 hrs by microbroth dilution method; in short: as §1
Staphylococcus aureus [3] = experiment: Antibacterial activity against Staphylococcus aureus ATCC 29213 after 24 hrs by microbroth dilution method; conditions: ATCC 29213, 24 h; in short: as §1
Enterococcus faecalis = experiment: Antibacterial activity against Enterococcus faecalis after 24 hrs by microbroth dilution method; in short: as §1
Acinetobacter baumannii = experiment: Antibacterial activity against Acinetobacter baumannii after 24 hrs by microbroth dilution method; in short: as §1
Escherichia coli [4] = experiment: Antibacterial activity against Escherichia coli after 24 hrs by microbroth dilution method; in short: as §1
Pseudomonas aeruginosa [5] = experiment: Antibacterial activity against Pseudomonas aeruginosa ATCC 27853 after 24 hrs by microbroth dilution method; conditions: ATCC 27853, 24 h; in short: as §1
Aspergillus fumigatus [6] = experiment: Antifungal activity against Aspergillus fumigatus after 24 hrs by microbroth dilution method
Klebsiella pneumoniae = experiment: Antibacterial activity against Klebsiella pneumoniae after 24 hrs by microbroth dilution method; in short: as §1
Pseudomonas aeruginosa [7] = experiment: Antibacterial activity against Pseudomonas aeruginosa after 24 hrs by microbroth dilution method; in short: as §1
Staphylococcus aureus [8] = experiment: Antibacterial activity against methicillin resistant Staphylococcus aureus after 24 hrs by microbroth dilution method; in short: as §1
Aspergillus fumigatus [9] = experiment: Potency index, ratio of fluconazole MIC to compound MIC for antifungal activity against Aspergillus fumigatus
Escherichia coli [10] = experiment: Antibacterial activity against Escherichia coli ATCC 25922 after 24 hrs by microbroth dilution method; conditions: ATCC 25922, 24 h; in short: as §1
Candida albicans = experiment: Antifungal activity against Candida albicans ATCC 90023 after 24 hrs by microbroth dilution method; conditions: ATCC 90023, 24 h

Row | SMILES | MIC (Staphylococcus aureus [1]) | MIC (Staphylococcus aureus [2]) | MIC (Staphylococcus aureus [3]) | MIC (Enterococcus faecalis) | MIC (Acinetobacter baumannii) | MIC (Escherichia coli [4]) | MIC (Pseudomonas aeruginosa [5]) | MIC (Aspergillus fumigatus [6]) | MIC (Klebsiella pneumoniae) | MIC (Pseudomonas aeruginosa [7]) | MIC (Staphylococcus aureus [8]) | Ratio (Aspergillus fumigatus [9]) | MIC (Escherichia coli [10]) | MIC (Candida albicans)
1 | CCOP(=O)(OCC)C(Nc1ncccn1)c1ccc(C)cc1 (centres undefined) | 16 µg/mL (≈ 47.7 µM) | 256 µg/mL (≈ 763 µM) | 256 µg/mL (≈ 763 µM) | 8 µg/mL (≈ 23.9 µM) | 128 µg/mL (≈ 382 µM) | 256 µg/mL (≈ 763 µM) | 64 µg/mL (≈ 191 µM) | > 16 µg/mL | 128 µg/mL (≈ 382 µM) | 256 µg/mL (≈ 763 µM) | 128 µg/mL (≈ 382 µM) | 16 | 128 µg/mL (≈ 382 µM) | –
2 | Cc1ccc(C(Nc2ncccn2)P(=O)(O)O)cc1 (centres undefined) | 128 µg/mL (≈ 458 µM) | 256 µg/mL (≈ 917 µM) | 256 µg/mL (≈ 917 µM) | 256 µg/mL (≈ 917 µM) | 256 µg/mL (≈ 917 µM) | 128 µg/mL (≈ 458 µM) | 256 µg/mL (≈ 917 µM) | > 16 µg/mL | 128 µg/mL (≈ 458 µM) | 128 µg/mL (≈ 458 µM) | 256 µg/mL (≈ 917 µM) | 16 | 256 µg/mL (≈ 917 µM) | –
3 | CCOP(=O)(OCC)C(Nc1ncccn1)c1ccc(F)cc1 (centres undefined) | 64 µg/mL (≈ 189 µM) | 256 µg/mL (≈ 754 µM) | 256 µg/mL (≈ 754 µM) | 64 µg/mL (≈ 189 µM) | 128 µg/mL (≈ 377 µM) | 256 µg/mL (≈ 754 µM) | 64 µg/mL (≈ 189 µM) | > 16 µg/mL | 128 µg/mL (≈ 377 µM) | 128 µg/mL (≈ 377 µM) | 256 µg/mL (≈ 754 µM) | 16 | 256 µg/mL (≈ 754 µM) | –
4 | CCOP(=O)(OCC)C(Nc1ncccn1)c1ccccc1Cl (centres undefined) | 128 µg/mL (≈ 360 µM) | 128 µg/mL (≈ 360 µM) | 128 µg/mL (≈ 360 µM) | 128 µg/mL (≈ 360 µM) | 128 µg/mL (≈ 360 µM) | 256 µg/mL (≈ 720 µM) | 128 µg/mL (≈ 360 µM) | > 16 µg/mL | 32 µg/mL (≈ 89.9 µM) | 128 µg/mL (≈ 360 µM) | 8 µg/mL (≈ 22.5 µM) | 16 | 64 µg/mL (≈ 180 µM) | –
5 | OC(Cn1cncn1)(Cn1cncn1)c1ccc(F)cc1F [FLUCONAZOLE] | – | – | – | – | – | – | – | > 16 µg/mL | – | – | – | – | – | –
6 | CCOP(=O)(OCC)C(Nc1ncccn1)c1ccc(Cl)cc1 (centres undefined) | 64 µg/mL (≈ 180 µM) | 256 µg/mL (≈ 720 µM) | 256 µg/mL (≈ 720 µM) | 32 µg/mL (≈ 89.9 µM) | 128 µg/mL (≈ 360 µM) | 512 µg/mL (≈ 1440 µM) | 8 µg/mL (≈ 22.5 µM) | > 16 µg/mL | 128 µg/mL (≈ 360 µM) | 256 µg/mL (≈ 720 µM) | 64 µg/mL (≈ 180 µM) | 16 | 256 µg/mL (≈ 720 µM) | 8 µg/mL (≈ 22.5 µM)
7 | CCCCc1nc(Cl)c(C(Nc2ncccn2)P(=O)(OCC)OCC)n1CCC (centres undefined) | 64 µg/mL (≈ 144 µM) | 256 µg/mL (≈ 577 µM) | 128 µg/mL (≈ 288 µM) | 128 µg/mL (≈ 288 µM) | 64 µg/mL (≈ 144 µM) | 256 µg/mL (≈ 577 µM) | 128 µg/mL (≈ 288 µM) | > 16 µg/mL | 64 µg/mL (≈ 144 µM) | 128 µg/mL (≈ 288 µM) | 8 µg/mL (≈ 18 µM) | 16 | 128 µg/mL (≈ 288 µM) | –
8 | CCOP(=O)(OCC)C(Nc1ncccn1)c1ccc2c(c1)c1cc(C=O)ccc1n2CC (centres undefined) | 256 µg/mL (≈ 549 µM) | 256 µg/mL (≈ 549 µM) | 256 µg/mL (≈ 549 µM) | 16 µg/mL (≈ 34.3 µM) | 128 µg/mL (≈ 274 µM) | 512 µg/mL (≈ 1100 µM) | 256 µg/mL (≈ 549 µM) | > 16 µg/mL | 256 µg/mL (≈ 549 µM) | 256 µg/mL (≈ 549 µM) | 128 µg/mL (≈ 274 µM) | 16 | 256 µg/mL (≈ 549 µM) | –
9 | O=P(O)(O)C(Nc1ncccn1)c1ccc(F)cc1 (centres undefined) | 128 µg/mL (≈ 452 µM) | 256 µg/mL (≈ 904 µM) | 256 µg/mL (≈ 904 µM) | 256 µg/mL (≈ 904 µM) | 256 µg/mL (≈ 904 µM) | 256 µg/mL (≈ 904 µM) | 128 µg/mL (≈ 452 µM) | > 16 µg/mL | 256 µg/mL (≈ 904 µM) | 256 µg/mL (≈ 904 µM) | 128 µg/mL (≈ 452 µM) | 16 | 128 µg/mL (≈ 452 µM) | –
10 | CCOP(=O)(OCC)C(Nc1ncccn1)c1ccc([N+](=O)[O-])cc1 (centres undefined) | 8 µg/mL (≈ 21.8 µM) | 256 µg/mL (≈ 699 µM) | 256 µg/mL (≈ 699 µM) | 32 µg/mL (≈ 87.4 µM) | 128 µg/mL (≈ 349 µM) | 256 µg/mL (≈ 699 µM) | 16 µg/mL (≈ 43.7 µM) | > 16 µg/mL | 256 µg/mL (≈ 699 µM) | 256 µg/mL (≈ 699 µM) | 128 µg/mL (≈ 349 µM) | 16 | 128 µg/mL (≈ 349 µM) | –
